Screening results: PubChem BioAssay, several laboratories
Rows were chosen to be rich in hits. Some 7.1% of all compounds tested hit in one or more screens of this group.
Fibroblast inh = blocks proliferation of human lung fibroblasts | 85,000 tested, 1.1% active | LL 47 human lung fibroblast viability, ATP luminescence; hits give low values | AID 719 | viability, % at 10 µM;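 active means viability at or below 50% in the single dose screen; inactive means viability above 50%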;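 further: compound exposure lasted 72 h before the ATP readout; 100% = median luminescence of untreated cell-only wells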
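material = human LL 47 lung fibroblast cells | dosing = compounds added from tenfold dosing solution, 0.1% DMSO final | timing = overnight cell rest, 72 h compound treatment at 37 °C | measured by = CellTiter-Glo luminescence measuring cellular ATP | evaluation = % viability versus median cells-only luminescence | control set = cell-only wells, no compound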
HUVEC inhibit = inhibitors of human endothelial cell proliferation. HUVEC proliferation, CellTiter-Glo luminescence, 72 h; hits give low values. viability, % at 10 µM (by protocol). 86,000 tested, 1.1% active. AID 648;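 active means viability at or below 30%; inactive means viability above 30%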;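 further: 100% = median luminescence of DMSO-only cell control wells on each plate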
PTEN del growth = growth suppressors of cells with PTEN tumor suppressor deletion; HCT116 PTEN-null viability, CellTiter-Glo, 60 h; hits give low values; viability, % at 10 µM; 140,000 tested, 1.2% active; AID 827;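 active means viability at or below a set limit, 4 SD under the median of all tested compounds, cut at about 3.7% in these data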;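 further: PTEN knockout HCT116 line with beta catenin targeted HCT116 as companion control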
Cav3 T inh = inhibitors of human Cav3.2 T-type calcium channel | O95180 | Cav3.2-expressing cells, Fluo-4 calcium fluorescence FDSS; hits give low values | B-score at 10 µM | 100,000 tested, 4% active;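 active means single-dose well whose peak fluorescence ratio is a statistical outlier from its plate by either plate-standardised score or position-corrected B-score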
bCat KO growth = beta-catenin-lacking colon tumor cell growth suppression; HCT116 beta-catenin knockout viability, CellTiter-Glo, 60 h; hits give low values; viability, % at 10 µM; 140,000 tested, 1.5% active;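 active means viability at or under a set limit, the compound median less 4 SD, cut at about 6% in these data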;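 further: 0% = Hyamine 1622 control at 20 µM and 100% = untreated cell control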
H69AR growth 86K = growth inhibitors of human H69AR lung tumor cells; H69AR lung tumor viability, ATP luminescence, 72 h; hits give low values; viability, % at 10 µM; 85,000 tested, 6% active;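 active means viability at or below 40%; inactive means viability above 40%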;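 further: multidrug resistant small cell line overexpressing MRP-1 efflux transporter; 100% = mean luminescence of untreated control wells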
Starred values were filed as active, the others as inactive.

What do the screens show for `COCCn1c(=NC(=O)c2cc(Cl)sc2Cl)sc2cc(S(N)(=O)=O)ccc21`?
PTEN del growth: 2.3*; bCat KO growth: 7.7

What do the screens show for `CCCNC(=O)C1(CC2CC(c3ccccc3)=NO2)CCN(C(=O)Cc2ccc(F)cc2)CC1` (centres undefined)?
Cav3 T inh: 0.32

What do the screens show for `CCN1CNC(=S)N(Cc2ccccc2)C1`?
PTEN del growth: 87.8; bCat KO growth: 83.2

Results for COc1ccc2c(c1)c(CCNNC(=O)C(C)(C)C)c(C)n2C(=O)c1ccc(Cl)cc1 ?
Cav3 T inh: -1.66

What do the screens show for `Cc1ccccc1N1C(=O)c2cccc3c(N(C)CCO)ccc(c23)C1=O`?
Fibroblast inh: 97.0; HUVEC inhibit: 108.3; PTEN del growth: 98.7; Cav3 T inh: -4.25*; bCat KO growth: 86.0; H69AR growth 86K: 89.2

What do the screens show for `O=S(=O)(c1ccc(Cl)cc1)N1CCN(C(=S)Nc2ccc(F)c(Cl)c2)CC1`?
PTEN del growth: 62.8; bCat KO growth: 76.1

What do the screens show for `O=C(Oc1ccccc1/C=C\C(=O)c1cc2ccccc2o1)c1cccc(F)c1`?
PTEN del growth: 1.3*; bCat KO growth: 5.9*

What do the screens show for `O=C(O/N=C1/CCSc2ccccc21)c1ccc(F)cc1`?
PTEN del growth: 95.0; Cav3 T inh: -4.69*; bCat KO growth: 97.4

Results for CCCn1c(SCC(=O)Nc2nc3c(s2)CCCC3)nc2c1c(=O)n(C)c(=O)n2C ?
Fibroblast inh: 93.3; HUVEC inhibit: 82.5; PTEN del growth: 73.0; Cav3 T inh: -0.0495; bCat KO growth: 91.2; H69AR growth 86K: 31.6*

How did O=C(N/N=C/c1cccs1)C1COc2ccccc2O1 (centres undefined) do in these assays?
Fibroblast inh: 95.2; HUVEC inhibit: 69.4; PTEN del growth: 78.7; Cav3 T inh: -2.5; bCat KO growth: 81.3; H69AR growth 86K: 24.4*

Results for O=C(CN(C1CC1)S(=O)(=O)c1ccc(S(=O)(=O)NC2CCCCC2)cc1)Nc1ccccc1 ?
Fibroblast inh: 90.2; HUVEC inhibit: 82.5; PTEN del growth: 65.7; Cav3 T inh: -11.7*; bCat KO growth: 62.0; H69AR growth 86K: 58.3

Results for N/C(=N\OC(=O)COc1ccc2ccccc2c1)c1cccnc1 ?
PTEN del growth: 67.9; bCat KO growth: 78.3

How did O=C(Oc1cccc(Nc2ncnc3ccccc23)c1)c1ccccc1Cl do in these assays?
PTEN del growth: 71.7; Cav3 T inh: -5.4*; bCat KO growth: 70.5

Results for O=C(COc1ccccc1)NNC(=S)NC(=O)c1ccc(Cl)cc1Cl ?
Fibroblast inh: 94.2; HUVEC inhibit: 78.5; PTEN del growth: 79.1; Cav3 T inh: -4.09*; bCat KO growth: 83.0; H69AR growth 86K: 67.3

Results for COc1ccc(NC(=O)C2CCCN(S(=O)(=O)c3ccc4c(c3)oc(=O)n4C)C2)c(OC)c1 (centres undefined) ?
Fibroblast inh: 102.8; HUVEC inhibit: 96.8; PTEN del growth: 98.7; Cav3 T inh: 0.438; bCat KO growth: 95.8; H69AR growth 86K: 89.0

How did CCOc1ccc(C(=O)c2ccc(OCC)c(N)c2)cc1N do in these assays?
Fibroblast inh: 89.9; HUVEC inhibit: 55.4; PTEN del growth: 22.0; Cav3 T inh: 0.176; bCat KO growth: 14.4; H69AR growth 86K: 13.3*

Results for O=C1c2ccccc2N2C(=O)c3ccccc3C2N1O (centres undefined) ?
Fibroblast inh: 108.6; HUVEC inhibit: 95.7; PTEN del growth: 106.3; Cav3 T inh: -0.537; bCat KO growth: 96.4; H69AR growth 86K: 77.6

Results for COc1ccc(OCC(O)Cn2c(=N)n(CCN3CCCCC3)c3ccccc32)cc1 (centres undefined) ?
Fibroblast inh: 63.4; HUVEC inhibit: 40.3; PTEN del growth: 25.7; Cav3 T inh: -0.0558; bCat KO growth: 25.6; H69AR growth 86K: 94.6

Results for COc1ccc(S(=O)(=O)N2CCCN(CCC(=O)Nc3cccc(C(F)(F)F)c3)CC2)cc1 ?
Fibroblast inh: 95.0; HUVEC inhibit: 68.6; PTEN del growth: 91.2; Cav3 T inh: -4.59*; bCat KO growth: 85.7; H69AR growth 86K: 61.8
